pIC50: −log10 of the molar value.
How the values were obtained:
Primary amine oxidase [1] = target: T1, Primary amine oxidase (Pisum sativum, UniProt Q43077); assay: Inhibition of putrescine binding to Pea seedling amine oxidase; design: species or system Lathyrus oleraceus
T1 sequence (Q43077 whole entry): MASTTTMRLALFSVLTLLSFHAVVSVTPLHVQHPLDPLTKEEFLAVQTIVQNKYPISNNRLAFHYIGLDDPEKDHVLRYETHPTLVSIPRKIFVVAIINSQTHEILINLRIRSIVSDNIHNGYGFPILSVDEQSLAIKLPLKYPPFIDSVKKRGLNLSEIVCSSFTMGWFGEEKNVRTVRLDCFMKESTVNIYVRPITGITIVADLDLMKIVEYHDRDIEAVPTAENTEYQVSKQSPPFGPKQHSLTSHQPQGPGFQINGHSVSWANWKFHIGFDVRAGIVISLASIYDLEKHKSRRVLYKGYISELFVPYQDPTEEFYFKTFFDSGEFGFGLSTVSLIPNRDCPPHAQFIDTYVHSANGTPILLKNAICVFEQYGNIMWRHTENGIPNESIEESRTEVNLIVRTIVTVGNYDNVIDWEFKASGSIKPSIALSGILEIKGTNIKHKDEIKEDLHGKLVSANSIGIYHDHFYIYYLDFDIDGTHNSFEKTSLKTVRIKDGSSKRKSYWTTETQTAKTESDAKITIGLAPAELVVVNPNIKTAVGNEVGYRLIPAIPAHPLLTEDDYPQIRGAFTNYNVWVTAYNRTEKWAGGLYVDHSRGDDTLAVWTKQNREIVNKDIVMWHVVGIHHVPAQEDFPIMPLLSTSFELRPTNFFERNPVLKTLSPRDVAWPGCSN
In short: (§1)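 Enzyme sources: BAO from commercial porcine serum; DAO porcine kidney enzyme; PSAO from homogenate of 8-day-old pea seedlings in 0.1 M phosphate pH 7.4, cleared by two centrifugations. Substrate at saturating 1 mM (benzylamine for BAO, putrescine for DAO/PSAO). Activity read as H2O2 production by 4-aminoantipyrine method. IC50 from five inhibitor concentrations, each in duplicate, averaged.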

[2] = target: T2, Amine oxidase [flavin-containing] B (Rattus norvegicus, UniProt P19643); assay: Inhibitory concentration for rat liver Monoamine oxidase B using beta-phenylethylamine
T2 sequence (P19643 whole entry): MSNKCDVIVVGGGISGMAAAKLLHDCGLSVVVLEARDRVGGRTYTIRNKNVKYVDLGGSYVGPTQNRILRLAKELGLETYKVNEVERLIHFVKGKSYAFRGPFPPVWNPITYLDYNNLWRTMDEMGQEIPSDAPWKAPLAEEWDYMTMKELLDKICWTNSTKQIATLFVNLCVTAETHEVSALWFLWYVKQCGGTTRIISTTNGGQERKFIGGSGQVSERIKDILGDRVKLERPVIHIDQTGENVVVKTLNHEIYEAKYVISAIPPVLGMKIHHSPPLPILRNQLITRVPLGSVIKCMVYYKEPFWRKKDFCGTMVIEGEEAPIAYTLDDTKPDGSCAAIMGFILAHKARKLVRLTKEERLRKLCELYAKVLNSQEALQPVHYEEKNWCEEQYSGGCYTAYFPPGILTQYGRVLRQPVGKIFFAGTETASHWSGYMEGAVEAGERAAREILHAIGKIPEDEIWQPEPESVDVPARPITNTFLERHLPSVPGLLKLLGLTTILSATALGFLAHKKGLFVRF

[3] = target: T3, Peroxisomal primary amine oxidase (Pichia angusta, UniProt P12807); assay: (§2) Inhibition of beta-phenylethylamine binding to Hansenula polymorpha amine oxidase; design: species or system Ogataea angusta
T3 sequence (P12807 whole entry): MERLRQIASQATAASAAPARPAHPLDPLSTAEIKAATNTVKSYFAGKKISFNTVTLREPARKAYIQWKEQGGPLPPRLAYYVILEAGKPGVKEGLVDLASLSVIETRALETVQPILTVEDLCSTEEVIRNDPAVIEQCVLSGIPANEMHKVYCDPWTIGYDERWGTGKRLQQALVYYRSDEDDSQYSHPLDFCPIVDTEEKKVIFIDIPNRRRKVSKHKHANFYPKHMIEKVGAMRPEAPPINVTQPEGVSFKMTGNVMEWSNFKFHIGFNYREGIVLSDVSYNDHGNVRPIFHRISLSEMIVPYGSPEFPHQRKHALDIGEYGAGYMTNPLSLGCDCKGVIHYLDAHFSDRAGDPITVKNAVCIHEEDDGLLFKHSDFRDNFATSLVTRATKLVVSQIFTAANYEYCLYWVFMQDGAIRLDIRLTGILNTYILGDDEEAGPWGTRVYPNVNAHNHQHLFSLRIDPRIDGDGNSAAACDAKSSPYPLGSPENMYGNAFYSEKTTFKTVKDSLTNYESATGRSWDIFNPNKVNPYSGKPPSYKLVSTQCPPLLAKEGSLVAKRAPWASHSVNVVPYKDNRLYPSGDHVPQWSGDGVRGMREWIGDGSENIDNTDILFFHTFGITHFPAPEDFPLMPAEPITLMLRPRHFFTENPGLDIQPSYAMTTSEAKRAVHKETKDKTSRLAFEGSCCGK

[4] = target: T4, Amine oxidase [flavin-containing] A (Rattus norvegicus, UniProt P21396); assay: Inhibitory concentration for rat liver Monoamine oxidase A using 5-hydroxytryptamine
T4 sequence (P21396 whole entry): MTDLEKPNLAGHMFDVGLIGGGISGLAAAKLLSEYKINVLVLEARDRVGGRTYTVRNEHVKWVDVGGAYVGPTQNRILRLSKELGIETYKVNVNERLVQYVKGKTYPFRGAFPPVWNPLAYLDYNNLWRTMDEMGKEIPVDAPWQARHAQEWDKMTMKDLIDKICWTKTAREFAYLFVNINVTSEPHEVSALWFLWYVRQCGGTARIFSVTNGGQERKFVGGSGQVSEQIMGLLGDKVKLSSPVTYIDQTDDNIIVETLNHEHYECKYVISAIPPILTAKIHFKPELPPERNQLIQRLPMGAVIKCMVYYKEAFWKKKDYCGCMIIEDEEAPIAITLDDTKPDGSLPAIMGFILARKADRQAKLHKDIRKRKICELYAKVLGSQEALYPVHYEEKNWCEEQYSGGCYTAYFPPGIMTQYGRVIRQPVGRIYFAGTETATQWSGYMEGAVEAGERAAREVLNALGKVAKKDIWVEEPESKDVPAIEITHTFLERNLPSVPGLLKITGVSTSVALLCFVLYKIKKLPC

Primary amine oxidase [5] = target: T1, Primary amine oxidase; assay: Inhibition of putrescine binding to pea seedling amine oxidase; design: species or system Lathyrus oleraceus; in short: as §1
[6] = target: T3, Peroxisomal primary amine oxidase; assay: Inhibition of phenylethylamine binding to Hansenula polymorpha amine oxidase
In short: (§3)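 Enzyme: HPAO from Hansenula polymorpha NCYC-495 grown 24 h with glucose, 1 µM CuSO4 and methylamine, then homogenized in 0.1 M phosphate pH 7.4 and centrifuged. Substrate beta-phenylethylamine at saturating 1 mM. IC50 means from five inhibitor concentrations tested in duplicate.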

[7] = Intraperitoneal lethal dose was measured in Mus musculus; format: ADME; conditions: ip
In short: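 Acute toxicity was tested in Swiss white Mus musculus. Five scaled doses were given intraperitoneally, 10 animals per dose.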

[8] = target: T3, Peroxisomal primary amine oxidase; assay: as §2; in short: as §3

| SMILES | pIC50 (Primary amine oxidase [1]) | pIC50 [2] | pIC50 [3] | pIC50 [4] | further results |
| --- | --- | --- | --- | --- | --- |
| CNc1cncc(N(C)C)c1CN | 4.77 | 3.60 | 4.00 | 4.36 | – |
| CNc1cnccc1CN | – | < 3.77 | – | 3.38 | pIC50 (Primary amine oxidase [5]): 6.15; pIC50 [6]: 4.28 |
| Cl.Cl.NCc1c(OCCCCO)cncc1OCCCCO | – | – | – | – | LD50 [7]: > 500 mg/kg |
| Cl.Cl.NCc1c(OCCO)cncc1OCCO.O.O.O | – | < 3.00 | – | < 2.80 | LD [7]: > 600 mg/kg |
| CNc1ccccc1CN | < 4.00 | < 4.00 | 3.12 | – | – |
| CCOc1cncc(OCc2ccccc2)c1CN | – | 3.00 | – | 3.20 | – |
| NCc1ccncc1N | – | < 2.70 | – | < 2.70 | – |
| NCc1ccncc1NC1CC1 | – | 4.05 | < 3.00 | < 4.00 | – |
| CC(C)Nc1cnccc1CN | – | 2.70 | < 3.00 | 2.66 | – |
| CCOc1cncc(OCC)c1CN.Cl.Cl | 3.48 | < 3.00 | < 3.00 | < 2.80 | LD50 [7]: 342 mg/kg |
| NCc1ccncc1NC1CCCC1 | – | < 4.00 | 3.15 | < 4.00 | – |
| CCCNc1cncc(N(C)CCC)c1CN | – | 4.70 | – | 5.00 | – |
| CCNc1cncc(N(C)CC)c1CN | 4.26 | 3.52 | 3.46 | 4.20 | – |
| CCNc1cnccc1CN | 5.03 | < 3.77 | 4.06 | 3.52 | – |
| NCc1ccncc1NC1CCCCCC1 | 3.00 | < 4.00 | < 3.52 | 3.82 | – |
| CNc1cncc(NC)c1CN | – | < 3.77 | – | 3.77 | – |
| CCSc1cncc(SCC)c1CN | – | < 3.00 | – | – | – |
| CC(C)(C)Sc1cncc(SC(C)(C)C)c1CN | – | < 3.00 | – | – | – |
| NCc1ccncc1NCC1CCCCC1 | – | 4.15 | 3.27 | 4.02 | – |
| NCc1ccncc1NC1CCCCC1 | – | < 4.00 | < 3.00 | < 4.00 | – |
| CCNc1ccccc1CN | < 4.00 | < 4.00 | – | – | pIC50 [8]: 2.82 |
| NCc1ccncc1N(C1CCCC1)C1CCCC1 | – | < 4.00 | < 3.00 | < 4.00 | – |

Source: ChEMBL document CHEMBL1141879, “Alkylamino derivatives of 4-aminomethylpyridine as inhibitors of copper-containing amine oxidases” (J Med Chem, 2005)
